Reference: ChEMBL document CHEMBL3044653, “Synthesis and herbicidal activity of 2-(substituted phenoxyacetoxy)alkyl-5,5-dimethyl-1,3,2-dioxaphosphinan-2-one” (J Agric Food Chem, 2012)

Assays:
Brassica juncea [1] = assay: Post-emergence herbicidal activity against Brassica juncea assessed as inhibition at 75 g/hectare treated at two-leaf stage by green house assay; assay type: functional
Procedure, shortened: (§1)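 Greenhouse postemergence spray of diluted formulation solutions onto broadleaf weeds at the two-leaf stage. Primary screen at 150 g ai/ha, with selected compounds retested at 75 and 37.5 g ai/ha. Abutilon was tested at 150 g ai/ha only. Read-out is percent herbicidal damage relative to an untreated control.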

Amaranthus retroflexus [2] = assay: Post-emergence herbicidal activity against Amaranthus retroflexus assessed as inhibition at 75 g/hectare treated at two-leaf stage by green house assay; assay type: functional; procedure, shortened: as §1
Ipomoea nil [3] = assay: Post-emergence herbicidal activity against Ipomoea nil (Japanese morning glory) assessed as inhibition at 75 g/hectare by green house assay; assay type: functional
Amaranthus retroflexus [4] = assay: Post-emergence herbicidal activity against Amaranthus retroflexus assessed as inhibition at 150 g/hectare by green house assay; assay type: functional
[5] = tested on: Brassica rapa subsp. chinensis; assay: Post-emergence herbicidal activity against Brassica rapa subsp. chinensis assessed as inhibition at 150 g/hectare by green house assay; assay type: functional
Triticum aestivum = assay: Toxicity in Triticum aestivum (wheat) plant assessed as inhibition at 150 g/hectare; assay type: organism-based; settings: in vivo
Procedure, shortened: (§2)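 For crop selectivity, conventional crop varieties were planted in 12 cm diameter plots and given a postemergence treatment at 150 g ai/ha. Injury was scored as percent inhibition, with 0–10% classed as safe to the crop.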

Pontederia vaginalis [6] = assay: Post-emergence herbicidal activity against Monochoria vaginalis assessed as inhibition at 75 g/hectare by green house assay; assay type: functional
Echinochloa crus-galli [7] = assay: Post-emergence herbicidal activity against Echinochloa crus-galli (barnyard grass) assessed as inhibition at 75 g/hectare treated at one-leaf stage by green house assay; assay type: functional
Procedure, shortened: (§3)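 Monocot weeds were sprayed postemergence in the greenhouse at the one-leaf stage with diluted formulation solutions. Primary dose was 150 g ai/ha, with follow-up doses of 75 and 37.5 g ai/ha for selected compounds. Activity is scored as percent herbicidal damage compared with an untreated control.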

Glycine max = assay: Toxicity in Glycine max (soybean) plant assessed as inhibition at 150 g/hectare; assay type: organism-based; settings: in vivo; procedure, shortened: as §2
Brassica juncea [8] = assay: Post-emergence herbicidal activity against Brassica juncea assessed as inhibition at 75 g/hectare by green house assay; assay type: functional
[9] = tested on: Brassica rapa subsp. oleifera; assay: Post-emergence herbicidal activity against Brassica rapa subsp. oleifera assessed as inhibition at 150 g/hectare by green house assay; assay type: functional
Chenopodium album [10] = assay: Post-emergence herbicidal activity against Chenopodium album assessed as inhibition at 150 g/hectare by green house assay; assay type: functional
Brassica napus = assay: Toxicity in Brassica napus (oilseed rape) assessed as inhibition at 150 g/hectare; assay type: functional; procedure, shortened: as §2
Setaria viridis [11] = assay: Post-emergence herbicidal activity against Setaria viridis (green foxtail) assessed as inhibition at 37.5 g/hectare treated at one-leaf stage by green house assay; assay type: functional; procedure, shortened: as §3
Radish [12] = assay: Post-emergence herbicidal activity against Raphanus sativus (radish) assessed as inhibition at 75 g/hectare by green house assay; assay type: functional
Gossypium hirsutum = assay: Toxicity in Gossypium hirsutum (cotton) plant assessed as inhibition at 150 g/hectare; assay type: organism-based; settings: in vivo; procedure, shortened: as §2
Brassica oleracea [13] = assay: Post-emergence herbicidal activity against Brassica oleracea assessed as inhibition at 75 g/hectare by green house assay; assay type: functional
Digitaria sanguinalis [14] = assay: Post-emergence herbicidal activity against Digitaria sanguinalis (hairy crabgrass) assessed as inhibition at 150 g/hectare treated at one-leaf stage by green house assay; assay type: functional; procedure, shortened: as §3
Oryza sativa = assay: Toxicity in Oryza sativa (rice) plant assessed as inhibition at 150 g/hectare; assay type: organism-based; settings: in vivo; procedure, shortened: as §2
Ipomoea nil [15] = assay: Post-emergence herbicidal activity against Ipomoea nil (Japanese morning glory) assessed as inhibition at 150 g/hectare by green house assay; assay type: functional
Eclipta prostrata [16] = assay: Post-emergence herbicidal activity against Eclipta prostrata assessed as inhibition at 37.5 g/hectare treated at two-leaf stage by green house assay; assay type: functional; procedure, shortened: as §1
Eclipta prostrata [17] = assay: Post-emergence herbicidal activity against Eclipta prostrata assessed as inhibition at 75 g/hectare treated at two-leaf stage by green house assay; assay type: functional; procedure, shortened: as §1
Echinochloa crus-galli [18] = assay: Post-emergence herbicidal activity against Echinochloa crus-galli (barnyard grass) assessed as inhibition at 37.5 g/hectare treated at one-leaf stage by green house assay; assay type: functional; procedure, shortened: as §3
Echinochloa crus-galli [19] = assay: Post-emergence herbicidal activity against Echinochloa crus-galli (barnyard grass) assessed as inhibition at 150 g/hectare treated at one-leaf stage by green house assay; assay type: functional; procedure, shortened: as §3
Digitaria sanguinalis [20] = assay: Post-emergence herbicidal activity against Digitaria sanguinalis (hairy crabgrass) assessed as inhibition at 75 g/hectare treated at one-leaf stage by green house assay; assay type: functional; procedure, shortened: as §3
Abutilon theophrasti = assay: Post-emergence herbicidal activity against Abutilon theophrasti (velvetleaf) assessed as inhibition at 150 g/hectare treated at two-leaf stage by green house assay; assay type: functional; procedure, shortened: as §1
Setaria viridis [21] = assay: Post-emergence herbicidal activity against Setaria viridis (green foxtail) assessed as inhibition at 150 g/hectare treated at one-leaf stage by green house assay; assay type: functional; procedure, shortened: as §3
Amaranthus retroflexus [22] = assay: Post-emergence herbicidal activity against Amaranthus retroflexus assessed as inhibition at 150 g/hectare treated at two-leaf stage by green house assay; assay type: functional; procedure, shortened: as §1
Radish [23] = assay: Post-emergence herbicidal activity against Raphanus sativus (radish) assessed as inhibition at 150 g/hectare by green house assay; assay type: functional
[24] = tested on: Brassica rapa subsp. chinensis; assay: Post-emergence herbicidal activity against Brassica rapa subsp. chinensis assessed as inhibition at 75 g/hectare by green house assay; assay type: functional
Ammannia baccifera [25] = assay: Post-emergence herbicidal activity against Ammannia baccifera assessed as inhibition at 75 g/hectare by green house assay; assay type: functional
Brassica juncea [26] = assay: Post-emergence herbicidal activity against Brassica juncea assessed as inhibition at 150 g/hectare treated at two-leaf stage by green house assay; assay type: functional; procedure, shortened: as §1
Setaria viridis [27] = assay: Post-emergence herbicidal activity against Setaria viridis (green foxtail) assessed as inhibition at 75 g/hectare treated at one-leaf stage by green house assay; assay type: functional; procedure, shortened: as §3
Chenopodium album [28] = assay: Post-emergence herbicidal activity against Chenopodium album assessed as inhibition at 75 g/hectare by green house assay; assay type: functional
Amaranthus retroflexus [29] = assay: Post-emergence herbicidal activity against Amaranthus retroflexus assessed as inhibition at 75 g/hectare by green house assay; assay type: functional
[30] = tested on: Brassica rapa subsp. oleifera; assay: Post-emergence herbicidal activity against Brassica rapa subsp. oleifera assessed as inhibition at 75 g/hectare by green house assay; assay type: functional
Brassica juncea [31] = assay: Post-emergence herbicidal activity against Brassica juncea assessed as inhibition at 150 g/hectare by green house assay; assay type: functional
Brassica oleracea [32] = assay: Post-emergence herbicidal activity against Brassica oleracea assessed as inhibition at 150 g/hectare by green house assay; assay type: functional
Amaranthus retroflexus [33] = assay: Post-emergence herbicidal activity against Amaranthus retroflexus assessed as inhibition at 37.5 g/hectare treated at two-leaf stage by green house assay; assay type: functional; procedure, shortened: as §1
Pontederia vaginalis [34] = assay: Post-emergence herbicidal activity against Monochoria vaginalis assessed as inhibition at 150 g/hectare by green house assay; assay type: functional
Brassica juncea [35] = assay: Post-emergence herbicidal activity against Brassica juncea assessed as inhibition at 37.5 g/hectare treated at two-leaf stage by green house assay; assay type: functional; procedure, shortened: as §1
Ammannia baccifera [36] = assay: Post-emergence herbicidal activity against Ammannia baccifera assessed as inhibition at 150 g/hectare by green house assay; assay type: functional
Zea mays = assay: Toxicity in Zea mays (maize) plant assessed as inhibition at 150 g/hectare; assay type: organism-based; settings: in vivo; procedure, shortened: as §2
Eclipta prostrata [37] = assay: Post-emergence herbicidal activity against Eclipta prostrata assessed as inhibition at 150 g/hectare treated at two-leaf stage by green house assay; assay type: functional; procedure, shortened: as §1
Digitaria sanguinalis [38] = assay: Post-emergence herbicidal activity against Digitaria sanguinalis (hairy crabgrass) assessed as inhibition at 37.5 g/hectare treated at one-leaf stage by green house assay; assay type: functional; procedure, shortened: as §3

SMILES: CC1(C)COP(=O)(C(OC(=O)COc2ccc(Cl)cc2Cl)c2ccco2)OC1 (stereo not given)
- inhibition at 75 g/ha (Brassica juncea [1]): 90%
- inhibition at 75 g/ha (Amaranthus retroflexus [2]): 70%
- inhibition at 75 g/ha (Ipomoea nil [3]): 100%
- inhibition at 150 g/ha (Amaranthus retroflexus [4]): 80%
- inhibition at 150 g/ha [5]: 80%
- inhibition (INH) (Triticum aestivum): 10%
- inhibition at 75 g/ha (Pontederia vaginalis [6]): 100%
- inhibition at 75 g/ha (Echinochloa crus-galli [7]): 0%
- inhibition (INH) (Glycine max): 30%
- inhibition at 75 g/ha (Brassica juncea [8]): 90%
- inhibition at 150 g/ha [9]: 95%
- inhibition at 150 g/ha (Chenopodium album [10]): 80%
- inhibition at 150 g/ha (Brassica napus): 40%
- inhibition at 37.5 g/ha (Setaria viridis [11]): 0%
- inhibition at 75 g/ha (Radish [12]): 80%
- inhibition (INH) (Gossypium hirsutum): 30%
- inhibition at 75 g/ha (Brassica oleracea [13]): 80%
- inhibition at 150 g/ha (Digitaria sanguinalis [14]): 40%
- inhibition (INH) (Oryza sativa): 40%
- inhibition at 150 g/ha (Ipomoea nil [15]): 100%
- inhibition at 37.5 g/ha (Eclipta prostrata [16]): 60%
- inhibition at 75 g/ha (Eclipta prostrata [17]): 62%
- inhibition at 37.5 g/ha (Echinochloa crus-galli [18]): 0%
- inhibition at 150 g/ha (Echinochloa crus-galli [19]): 30%
- inhibition at 75 g/ha (Digitaria sanguinalis [20]): 0%
- inhibition at 150 g/ha (Abutilon theophrasti): 90%
- inhibition at 150 g/ha (Setaria viridis [21]): 30%
- inhibition at 150 g/ha (Amaranthus retroflexus [22]): 80%
- inhibition at 150 g/ha (Radish [23]): 85%
- inhibition at 75 g/ha [24]: 70%
- inhibition at 75 g/ha (Ammannia baccifera [25]): 100%
- inhibition at 150 g/ha (Brassica juncea [26]): 95%
- inhibition at 75 g/ha (Setaria viridis [27]): 0%
- inhibition at 75 g/ha (Chenopodium album [28]): 70%
- inhibition at 75 g/ha (Amaranthus retroflexus [29]): 70%
- inhibition at 75 g/ha [30]: 80%
- inhibition at 150 g/ha (Brassica juncea [31]): 95%
- inhibition at 150 g/ha (Brassica oleracea [32]): 85%
- inhibition at 37.5 g/ha (Amaranthus retroflexus [33]): 50%
- inhibition at 150 g/ha (Pontederia vaginalis [34]): 100%
- inhibition at 37.5 g/ha (Brassica juncea [35]): 85%
- inhibition at 150 g/ha (Ammannia baccifera [36]): 100%
- inhibition (INH) (Zea mays): 0%
- inhibition at 150 g/ha (Eclipta prostrata [37]): 80%
- inhibition at 37.5 g/ha (Digitaria sanguinalis [38]): 0%

SMILES: CC(OC(=O)COc1ccc(Cl)cc1Cl)P1(=O)OCC(C)(C)CO1 (stereo not given)
- inhibition at 75 g/ha (Brassica juncea [1]): 95%
- inhibition at 75 g/ha (Amaranthus retroflexus [2]): 75%
- inhibition at 75 g/ha (Ipomoea nil [3]): 100%
- inhibition at 150 g/ha (Amaranthus retroflexus [4]): 95%
- inhibition at 150 g/ha [5]: 85%
- inhibition (INH) (Triticum aestivum): 0%
- inhibition at 75 g/ha (Pontederia vaginalis [6]): 100%
- inhibition at 75 g/ha (Echinochloa crus-galli [7]): 0%
- inhibition (INH) (Glycine max): 30%
- inhibition at 75 g/ha (Brassica juncea [8]): 95%
- inhibition at 150 g/ha [9]: 100%
- inhibition at 150 g/ha (Chenopodium album [10]): 85%
- inhibition at 150 g/ha (Brassica napus): 40%
- inhibition at 37.5 g/ha (Setaria viridis [11]): 0%
- inhibition at 75 g/ha (Radish [12]): 90%
- inhibition (INH) (Gossypium hirsutum): 30%
- inhibition at 75 g/ha (Brassica oleracea [13]): 80%
- inhibition at 150 g/ha (Digitaria sanguinalis [14]): 30%
- inhibition (INH) (Oryza sativa): 10%
- inhibition at 150 g/ha (Ipomoea nil [15]): 100%
- inhibition at 37.5 g/ha (Eclipta prostrata [16]): 50%
- inhibition at 75 g/ha (Eclipta prostrata [17]): 70%
- inhibition at 37.5 g/ha (Echinochloa crus-galli [18]): 0%
- inhibition at 150 g/ha (Echinochloa crus-galli [19]): 30%
- inhibition at 75 g/ha (Digitaria sanguinalis [20]): 0%
- inhibition at 150 g/ha (Abutilon theophrasti): 95%
- inhibition at 150 g/ha (Setaria viridis [21]): 30%
- inhibition at 150 g/ha (Amaranthus retroflexus [22]): 95%
- inhibition at 150 g/ha (Radish [23]): 95%
- inhibition at 75 g/ha [24]: 80%
- inhibition at 75 g/ha (Ammannia baccifera [25]): 100%
- inhibition at 150 g/ha (Brassica juncea [26]): 95%
- inhibition at 75 g/ha (Setaria viridis [27]): 0%
- inhibition at 75 g/ha (Chenopodium album [28]): 80%
- inhibition at 75 g/ha (Amaranthus retroflexus [29]): 75%
- inhibition at 75 g/ha [30]: 90%
- inhibition at 150 g/ha (Brassica juncea [31]): 95%
- inhibition at 150 g/ha (Brassica oleracea [32]): 90%
- inhibition at 37.5 g/ha (Amaranthus retroflexus [33]): 70%
- inhibition at 150 g/ha (Pontederia vaginalis [34]): 100%
- inhibition at 37.5 g/ha (Brassica juncea [35]): 90%
- inhibition at 150 g/ha (Ammannia baccifera [36]): 100%
- inhibition (INH) (Zea mays): 0%
- inhibition at 150 g/ha (Eclipta prostrata [37]): 85%
- inhibition at 37.5 g/ha (Digitaria sanguinalis [38]): 0%
